Test results as given in ChEMBL document CHEMBL4811254, “Beyond Basicity: Discovery of Nonbasic DENV-2 Protease Inhibitors with Potent Activity in Cell Culture” (J Med Chem, 2021).
Activity calls are given as the source filed them.

Assays:
[1] = biological target: Genome polyprotein (dengue virus type 2) (UniProt P29990); experiment: Binding affinity to DENV2 NS2B-NS3 protease expressed in Escherichia coli BL21 lambda(DE3) assessed as quenching of fluorescence of tryptophan residue of the enzyme at 50 uM incubated for 1 hr in presence of aprotinin by tryptophan fluorescence quenching assay
[2] = Cytotoxicity against human HeLa cells assessed as reduction in cell viability incubated for 24 hrs by CellTiter-Blue assay; assay type: cell-based
Procedure, shortened: (§1)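 Viability by CellTiter-Blue in HeLa or Huh-7 cells exposed to compound dilutions. Plates run in parallel with the reporter assay (HeLa) or the virus titer assay (Huh-7).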

[3] = biological target: Genome polyprotein (dengue virus type 2) (UniProt P29990); experiment: Binding affinity to DENV2 NS2B-NS3 protease expressed in Escherichia coli BL21 lambda(DE3) assessed as quenching of fluorescence of tryptophan residue of the enzyme incubated for 1 hr by tryptophan fluorescence quenching assay; conditions: dose 10-50 µM
Procedure, shortened: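 Compound added to isolated DENV-2 protease; tryptophan fluorescence quenching monitored across concentrations. Aprotinin added as active-site competitor to test displacement.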

[4] = biological target: Prothrombin (Homo sapiens) (UniProt P00734); experiment: Inhibition of thrombin in human plasma using Boc-Val-Pro-Arg-AMC as substrate at 25 uM preincubated with enzyme for 15 mins followed by substrate addition and measured for 15 mins by fluorimetric assay; assay type: cell-free; conditions: time 30.0 min
Genome polyprotein [5] = biological target: T1, Genome polyprotein (dengue virus type 2, UniProt P29990); experiment: Inhibition of NS2B-NS3 protease in DENV2proHeLa system assessed as inhibition of luciferase signal incubated for 24 hrs by luciferase reporter gene assay; assay type: cell-based, HeLa
Procedure, shortened: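 HeLa cells stably carrying the reporter system, 2 × 10⁴ per well, given inhibitor at seeding and held 24 h at 37 °C. Cells lysed 15 min at room temperature. Luciferase read for 5 s after injecting coelenterazine (2.75 μM in PBS). Triplicate wells per concentration; percent inhibition taken against untreated cells. EC50/EC90 from 4-parameter dose-response fit, background from cell-free wells subtracted.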

[6] = biological target: Genome polyprotein (dengue virus type 2) (UniProt P29990); experiment: Inhibition of NS2B-NS3 protease in DENV2proHeLa system assessed as inhibition of luciferase signal at 12.5 uM incubated for 24 hrs by luciferase reporter gene assay; assay type: cell-based; conditions: HeLa
Procedure, shortened: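 Stable DENV2proHeLa cells seeded at 2 × 10⁴/well and dosed immediately, then incubated 24 h at 37 °C. Cells lysed 15 min at room temperature. Luciferase read with coelenterazine (2.75 μM in PBS) injection, luminescence 5 s. Triplicates; percent inhibition calculated relative to untreated control; background from cell-free wells.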

Trypsin (Homo sapiens) = Trypsin (Homo sapiens) (UniProt P07477+P07478+P35030); experiment: Inhibition of trypsin (unknown origin) using Boc-Val-Pro-Arg-AMC as substrate at 50 uM preincubated with enzyme for 15 mins followed by substrate addition and measured for 15 mins by fluorimetric assay; assay type: protein assay; conditions: time 30.0 min
[7] = Selectivity index, ratio of CC50 for human HeLa cells to EC50 for inhibition of NS2B-NS3 protease in DENV2proHeLa system; assay type: toxicity; conditions: read-out: Ratio CC50/EC50
[8] = biological target: Genome polyprotein (West Nile virus) (UniProt P06935); experiment: Inhibition of WNV NS2B-NS3 protease expressed in Escherichia coli BL21 lambda(DE3) using FRET substrate preincubated with enzyme for 15 mins in presence of detergent CHAPS followed by substrate addition for 15 mins by fluorescence based analysis; conditions: time 30.0 min
Huh-7 = experiment: Cytotoxicity against human Huh-7 cells assessed as reduction in cell viability at 12.5 uM incubated for 48 hrs by CellTiter-Blue assay; assay type: cell-based; conditions: huh-7, 48 h; procedure, shortened: as §1
[9] = Passive membrane permeability of the compound in phosphate buffered saline assessed as mass retention of the compound at 200 uM incubated for 5 hrs by PAMPA assay based HPLC analysis; assay type: ADME
Procedure, shortened: (§2)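 Precoated trilayer PAMPA, 5 h incubation. Acceptor and donor concentrations measured after 5 h. Permeability and mass retention calculated by a literature method.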

[10] = Passive membrane permeability of the compound in phosphate buffered saline assessed as concentration of the compound in acceptor plate at 200 uM incubated for 5 hrs by PAMPA assay based HPLC analysis; assay type: ADME; procedure, shortened: as §2
[11] = biological target: Genome polyprotein (dengue virus type 2) (UniProt P29990); experiment: Inhibition of DENV2 NS2B-NS3 protease expressed in Escherichia coli BL21 lambda(DE3) using FRET substrate preincubated with enzyme for 15 mins in presence of detergent CHAPS followed by substrate addition for 15 mins by fluorescence based analysis; conditions: time 30.0 min
[12] = Passive membrane permeability of the compound in phosphate buffered saline assessed as concentration of the compound in donor plate at 200 uM incubated for 5 hrs by PAMPA assay based HPLC analysis; assay type: ADME; procedure, shortened: as §2
dengue virus type 2 [13] = experiment: Antiviral activity against DENV2 infected in human Huh7 cells assessed as reduction in virus titer in cell supernatant by measuring inhibition of plaque formation using VeroE6 cells at 12.5 uM preincubated with viral infected Huh7 cells for 48 hrs and measured following infection of VeroE6 cells with supernatants for 7 days by plaque assay based crystal violet staining analysis; assay type: functional; conditions: Huh-7, 216 h, time 9 day
Procedure, shortened: (§3)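 Huh-7 cells seeded at 1 × 10⁴/well and incubated overnight. Infected with DENV-2 at MOI 1 for 2 h, then medium changed and compound added. […] Pooled supernatants titred by plaque assay on VeroE6 cells: 10⁻¹ to 10⁻⁶ dilutions, 1 h infection, 7 days, formaldehyde fix, crystal violet.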

dengue virus type 2 [14] = experiment: Antiviral activity against DENV2 infected in human Huh7 cells assessed as reduction in virus titer in cell supernatant by measuring inhibition of plaque formation using VeroE6 cells preincubated with viral infected Huh7 cells for 48 hrs and measured following infection of VeroE6 cells with supernatants for 7 days by plaque assay based crystal violet staining analysis; assay type: functional, organism-based, Huh-7; conditions: for EC50: Huh-7; for EC90: Huh-7, 216 h, time 9 day; procedure, shortened: as §3
[15] = Passive membrane permeability of the compound in phosphate buffered saline at 200 uM incubated for 5 hrs by PAMPA assay based HPLC analysis; assay type: ADME; conditions: PAMPA, read-out: permeability; procedure, shortened: as §2
[16] = Stability of the compound assessed as bovine pancreas trypsin-mediated parent compound depletion at 0.1 mg/ml incubated for 120 mins by HPLC analysis; assay type: ADME, Bos taurus; conditions: cattle; for metabolised at 2 h, 0.1 mg/ml: bovine pancreas trypsin, read-out: Drug degradation
Procedure, shortened: (§4)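 Compound incubated with α-chymotrypsin or bovine trypsin in buffer for 120 min at 37 °C; parent compound depletion monitored.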

Genome polyprotein [17] = biological target: T1, Genome polyprotein; experiment: Competitive inhibition of DENV2 NS2B-NS3 protease expressed in Escherichia coli BL21 lambda(DE3) using FRET substrate preincubated with enzyme for 15 mins followed by varying concentrations of substrate addition for 15 mins by Cheng-Prusoff plot analysis
[18] = Stability of the compound assessed as bovine pancreas alphachymotrypsin-mediated parent compound depletion by measuring parent compound remaining at 0.1 mg/ml incubated for 120 mins by HPLC analysis; assay type: ADME, Bos taurus; conditions: cattle, bovine pancreas alpha-chymotrypsin, read-out: Stabilty; procedure, shortened: as §4
[19] = biological target: Genome polyprotein (dengue virus type 2) (UniProt P29990); experiment: Competitive inhibition of DENV2 NS2B-NS3 protease expressed in Escherichia coli BL21 lambda(DE3) assessed as increase in Km without change in Vmax using FRET substrate preincubated with enzyme for 15 mins followed by substrate addition for 15 mins by Michaelis-Menten based analysis; conditions: time 30.0 min
Genome polyprotein [20] = biological target: T1, Genome polyprotein; experiment: Competitive inhibition of DENV2 NS2B-NS3 protease expressed in Escherichia coli BL21 lambda(DE3) using FRET substrate preincubated with enzyme for 15 mins followed by substrate addition for 15 mins by Michaelis-Menten based analysis

Genome polyprotein (West Nile virus), sequence (P06935 whole entry): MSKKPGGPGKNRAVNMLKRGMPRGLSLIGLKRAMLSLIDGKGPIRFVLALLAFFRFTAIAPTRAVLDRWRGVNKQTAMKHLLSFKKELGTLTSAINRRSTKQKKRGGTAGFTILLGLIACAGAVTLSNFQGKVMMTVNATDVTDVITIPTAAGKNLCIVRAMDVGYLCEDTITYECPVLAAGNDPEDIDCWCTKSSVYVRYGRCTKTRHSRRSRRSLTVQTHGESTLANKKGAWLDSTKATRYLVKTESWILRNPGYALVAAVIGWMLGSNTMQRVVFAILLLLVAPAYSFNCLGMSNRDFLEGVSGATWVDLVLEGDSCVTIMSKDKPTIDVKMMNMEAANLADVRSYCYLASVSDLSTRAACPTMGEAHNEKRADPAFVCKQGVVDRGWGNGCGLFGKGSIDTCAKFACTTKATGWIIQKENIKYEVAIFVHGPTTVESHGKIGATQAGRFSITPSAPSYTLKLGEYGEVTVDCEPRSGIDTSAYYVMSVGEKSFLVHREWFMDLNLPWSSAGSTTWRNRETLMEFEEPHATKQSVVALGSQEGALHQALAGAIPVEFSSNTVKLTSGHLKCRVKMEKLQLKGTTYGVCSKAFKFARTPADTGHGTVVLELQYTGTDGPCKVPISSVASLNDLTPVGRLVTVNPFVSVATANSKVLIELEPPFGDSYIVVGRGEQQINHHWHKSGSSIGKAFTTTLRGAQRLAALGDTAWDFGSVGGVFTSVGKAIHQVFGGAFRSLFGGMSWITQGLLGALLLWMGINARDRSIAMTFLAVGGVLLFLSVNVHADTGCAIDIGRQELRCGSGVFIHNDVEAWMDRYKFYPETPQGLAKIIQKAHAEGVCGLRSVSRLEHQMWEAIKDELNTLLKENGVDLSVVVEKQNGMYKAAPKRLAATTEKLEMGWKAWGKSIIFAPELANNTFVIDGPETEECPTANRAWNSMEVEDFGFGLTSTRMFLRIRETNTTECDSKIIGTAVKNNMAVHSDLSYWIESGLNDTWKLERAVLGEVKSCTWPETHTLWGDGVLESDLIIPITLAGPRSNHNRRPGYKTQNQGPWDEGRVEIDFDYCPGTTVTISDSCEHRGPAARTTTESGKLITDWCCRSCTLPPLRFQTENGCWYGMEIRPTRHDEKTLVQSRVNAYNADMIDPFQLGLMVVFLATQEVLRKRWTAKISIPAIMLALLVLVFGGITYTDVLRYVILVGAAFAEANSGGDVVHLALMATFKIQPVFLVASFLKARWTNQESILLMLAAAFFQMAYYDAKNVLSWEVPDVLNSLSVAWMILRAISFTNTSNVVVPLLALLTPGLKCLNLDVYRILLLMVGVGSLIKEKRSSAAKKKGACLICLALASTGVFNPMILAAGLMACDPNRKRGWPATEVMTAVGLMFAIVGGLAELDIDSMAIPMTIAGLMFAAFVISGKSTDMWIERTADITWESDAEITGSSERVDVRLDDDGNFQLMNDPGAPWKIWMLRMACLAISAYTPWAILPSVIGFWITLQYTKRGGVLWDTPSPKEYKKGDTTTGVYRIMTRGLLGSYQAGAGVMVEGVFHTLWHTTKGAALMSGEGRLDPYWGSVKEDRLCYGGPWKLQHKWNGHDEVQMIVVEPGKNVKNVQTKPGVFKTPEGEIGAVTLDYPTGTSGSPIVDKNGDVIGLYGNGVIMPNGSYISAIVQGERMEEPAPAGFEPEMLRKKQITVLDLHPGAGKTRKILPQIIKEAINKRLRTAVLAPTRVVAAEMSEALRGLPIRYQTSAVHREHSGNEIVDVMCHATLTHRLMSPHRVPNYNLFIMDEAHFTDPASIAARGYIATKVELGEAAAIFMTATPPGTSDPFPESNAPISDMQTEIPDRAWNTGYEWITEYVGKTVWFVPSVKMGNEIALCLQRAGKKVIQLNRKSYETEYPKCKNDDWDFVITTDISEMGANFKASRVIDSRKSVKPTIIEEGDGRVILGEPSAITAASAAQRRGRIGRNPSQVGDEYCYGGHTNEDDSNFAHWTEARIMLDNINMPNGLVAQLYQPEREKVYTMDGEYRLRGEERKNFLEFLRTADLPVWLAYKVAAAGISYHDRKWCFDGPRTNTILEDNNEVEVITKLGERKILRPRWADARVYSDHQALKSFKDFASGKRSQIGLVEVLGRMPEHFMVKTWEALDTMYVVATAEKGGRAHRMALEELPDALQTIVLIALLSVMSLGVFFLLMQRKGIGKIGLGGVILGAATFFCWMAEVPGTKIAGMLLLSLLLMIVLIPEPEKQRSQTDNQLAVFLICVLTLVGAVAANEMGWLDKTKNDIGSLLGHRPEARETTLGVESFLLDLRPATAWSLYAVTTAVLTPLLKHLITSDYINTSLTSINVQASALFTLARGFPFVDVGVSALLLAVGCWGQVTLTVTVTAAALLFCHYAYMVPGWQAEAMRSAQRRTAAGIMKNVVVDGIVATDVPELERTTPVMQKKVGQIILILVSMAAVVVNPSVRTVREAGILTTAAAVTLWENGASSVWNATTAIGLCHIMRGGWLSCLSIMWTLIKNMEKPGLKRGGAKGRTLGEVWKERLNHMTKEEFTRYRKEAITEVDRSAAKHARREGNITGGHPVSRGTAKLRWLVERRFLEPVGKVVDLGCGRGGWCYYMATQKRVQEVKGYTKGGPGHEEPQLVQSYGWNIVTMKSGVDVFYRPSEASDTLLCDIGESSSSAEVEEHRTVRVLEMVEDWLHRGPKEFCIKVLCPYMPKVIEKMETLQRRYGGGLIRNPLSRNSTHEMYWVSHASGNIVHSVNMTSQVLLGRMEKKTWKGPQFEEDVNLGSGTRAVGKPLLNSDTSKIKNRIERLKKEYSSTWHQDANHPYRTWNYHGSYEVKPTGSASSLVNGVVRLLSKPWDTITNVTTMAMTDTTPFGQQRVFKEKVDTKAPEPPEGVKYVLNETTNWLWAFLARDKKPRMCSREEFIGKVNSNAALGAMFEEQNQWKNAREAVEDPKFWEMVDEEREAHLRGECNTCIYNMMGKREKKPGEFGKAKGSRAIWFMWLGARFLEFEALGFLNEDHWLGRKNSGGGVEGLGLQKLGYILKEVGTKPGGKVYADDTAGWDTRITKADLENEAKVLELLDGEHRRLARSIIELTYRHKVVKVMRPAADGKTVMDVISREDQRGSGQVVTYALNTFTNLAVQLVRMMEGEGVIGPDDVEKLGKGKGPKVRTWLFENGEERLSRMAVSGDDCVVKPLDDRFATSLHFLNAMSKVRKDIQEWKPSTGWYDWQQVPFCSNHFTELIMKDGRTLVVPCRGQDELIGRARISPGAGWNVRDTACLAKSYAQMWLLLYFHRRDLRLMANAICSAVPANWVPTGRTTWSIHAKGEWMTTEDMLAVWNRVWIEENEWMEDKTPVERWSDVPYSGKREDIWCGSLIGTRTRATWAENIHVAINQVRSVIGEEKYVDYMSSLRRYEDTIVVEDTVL

| Compound | CC50 at 24 h [2] [µM] | inhibition [4] | EC50 (Genome polyprotein [5]) [µM] | inhibition [6] [%] | inhibition (Trypsin (Homo sapiens)) | Activity (Huh-7) [%] | Activity [9] [%] | Activity [10] [µM] | inhibition [11] | Activity [12] [µM] | inhibition at 12.5 µM (dengue virus type 2 [13]) [%] | EC50 (dengue virus type 2 [14]) [µM] | EC90 (dengue virus type 2 [14]) [µM] | Papp at 5 h, 200 µM [15] [×10⁻⁶ cm/s] | further results |
| --- | --- | --- | --- | --- | --- | --- | --- | --- | --- | --- | --- | --- | --- | --- | --- |
| NC(=O)c1ccc(CNC(=O)[C@@H](NC(=O)c2ccc(-c3cccs3)s2)c2ccc(OCc3ccccc3)cc2)cc1 | > 100 | inactive | 6.2 | 63 | inactive | – | – | – | – | – | – | – | – | – | Activity [1]: inactive; Activity [3]: Active |
| NC(=O)c1cccc(NC(=O)[C@@H](NC(=O)c2ccc(Oc3ccc(Cl)cc3)cc2)c2ccc(OCc3ccccc3)cc2)c1 | 96 | inactive | 0.58 | 86 | inactive | – | – | – | – | – | – | – | – | – | selectivity ratio [7]: > 140 |
| N#Cc1ccc(Oc2ccc(C(=O)N[C@H](C(=O)Nc3cccc(C(N)=O)c3)c3ccc(OCc4ccccc4)cc3)cc2)cc1 | > 100 | inactive | 1 | 79 | inactive | < 20 | 9.9 | 4.5 | Active | 177 | 88 | 0.66 | 8 | 1 | inhibition [8]: Active |
| NC(=O)c1cccc(NC(=O)[C@@H](NC(=O)c2ccc(Oc3ccc4c(c3)OCO4)cc2)c2ccc(OCc3ccccc3)cc2)c1 | > 100 | inactive | 1.5 | 78 | inactive | < 20 | 8.7 | 3.7 | Active | 180 | 98 | 2.2 | 6.8 | 0.8 | – |
| NC(=O)c1cccc(NC(=O)[C@@H](NC(=O)c2ccc(C(=O)c3ccccc3)cc2)c2ccc(OCc3ccccc3)cc2)c1 | > 100 | inactive | 0.39 | 76 | inactive | < 20 | 8.1 | 8.6 | Active | 178 | 100 | 1.1 | 4.6 | 1.8 | metabolised at 2 h, 0.1 mg/ml [16]: 25%; Ki (Genome polyprotein [17]): 3.5 µM; remaining at 2 h, 0.1 mg/ml [18]: 70% |
| NC(=O)c1cccc(NC(=O)[C@@H](NC(=O)c2ccc(-c3ccco3)cc2)c2ccc(OCc3ccccc3)cc2)c1 | > 50 | inactive | 1.7 | 76 | inactive | < 20 | 15 | 2.1 | – | 169 | 59 | – | – | 0.45 | Activity [1]: inactive; Activity [3]: Active |
| NC(=O)c1ccc(CNC(=O)[C@@H](NC(=O)c2ccc(Oc3ccccc3)cc2)c2ccc(OCc3ccccc3)cc2)cc1 | 18 | inactive | 1 | 82 | inactive | 61.4 | 8.9 | 3 | Active | 180 | 90 | – | – | 0.61 | – |
| NC(=O)c1cccc(NC(=O)[C@@H](NC(=O)c2ccc(Oc3ccccc3)cc2)c2ccc(OCc3ccccc3)cc2)c1 | > 100 | inactive | 0.73 | 83 | inactive | < 20 | 15 | 9.5 | Active | 164 | 100 | 0.66 | 7 | 2.2 | selectivity ratio [7]: > 140; inhibition [19]: Active; metabolised at 2 h, 0.1 mg/ml [16]: 25%; Ki (Genome polyprotein [17]): 6.1 µM; Ki (Genome polyprotein [20]): 5.2 µM; remaining at 2 h, 0.1 mg/ml [18]: 70% |
| N=C(N)NCCC[C@H](NC(=O)c1ccccc1)C(=O)NC(CCCCN)C(=O)NC(C(N)=O)c1ccc(OCc2ccccc2)cc1 (some centres undefined) | – | – | – | – | – | < 20 | – | – | Active | – | 50 | – | – | – | inhibition [8]: Active; Stabilty ([16]; isolated protein, 2 h): Unstable |
